# From ChEMBL document CHEMBL1146104, “Synthesis and transdermal penetration-enhancing activity of carbonic and carbamic acid esters--comparison with transkarbam 12” (Bioorg Med Chem Lett, 2006)
# How the values were obtained:
# Format in all cases: ADME, organism-based
# Conditions in all cases: pig
# [1] = species on record: Sus scrofa; assay: Enhancement of theophylline transdermal penetration through porcine ear skin using Franz diffusion cell in propylene glycol/water medium relative to control
# Procedure, shortened: (§1)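 Theophylline permeation from donor samples with and without enhancer (control lacks enhancer); acceptor-phase theophylline quantified by HPLC. Cumulative amounts (μg/cm2) plotted against time to derive flux (μg/cm2/h). Value is the enhancement ratio: flux with enhancer divided by flux of control. Significance p < 0.05 versus control.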
# [2] = species on record: Sus scrofa; assay: Enhancement of theophylline transdermal penetration through porcine ear skin using Franz diffusion cell in isopropylmyristate medium relative to control; procedure, shortened: as §1
# [3] = species on record: Sus scrofa; assay: Enhancement of theophylline transdermal penetration through porcine ear skin using Franz diffusion cell in water medium relative to control; procedure, shortened: as §1
Compound,Ratio [1],Ratio [2],Ratio [3]
CCCCCCCCCCCCOC(=O)CCCCCNC(=O)OCCCCCC(=O)OCCCCCCCCCCCC,2.63,1.29,2.27
CCCCCCCCCCCCNC(=O)CCCCCOC(=O)OCCCCCC(=O)NCCCCCCCCCCCC,3.29,1.23,0.91
CCCCCCCCCCNC(=O)CCCCCOC(=O)OCC,1.36,1.75,3.37
CCCCCCCCCCCCOC(=O)CCCCCOC(=O)OCCCCCC(=O)OCCCCCCCCCCCC,3.7,1.39,1.76
CCCCCCCCCCCCNC(=O)CCC(C)OC(=O)OCCCCCCCCCCCC (configuration not stated),1.11,1.15,1.7
CCCCCCCCCCCCOC(=O)CCCCCOC(=O)OCC,2.13,1.07,2.4
CCCCCCCCCCCCNC(=O)CCC(C)OC(=O)OCC (configuration not stated),1.45,1.77,1.48
CCCCCCCCCCCCOC(=O)CCCCCOC(=O)OCCCCCCCCCCCC,1.13,1.29,2.49
CCCCCCCCCCCCOC(=O)CCCCCCOC(=O)NCCCCCC(=O)OCCCCCCCCCCCC,1.02,1.07,1.22
CCCCCCCCCCCCOC(=O)OCCCCCC(=O)NCCCCCCCCCC,2.66,1.48,1.13
CCCCCCCCCCCCOC(=O)CCCCCNC(=O)OCCCCCCCCCCCC,0.47,0.57,0.77
CCCCCCCCCCCCOC(=O)CCCCCNC(=O)OCC,1.52,1.01,1.83
CCCCCCCCCCCCOC(=O)CCCCCCOC(=O)OCCCCCC(=O)OCCCCCCCCCCCC,1.24,1.49,0.8
CCCCCCCCCCCCOC(=O)CCCCCN.CCCCCCCCCCCCOC(=O)CCCCCNC(=O)O [TRANSKARBAM 12],22.8,6.56,1.9
